Values after ≈ are worked out from the molar mass of the structure shown. Active and inactive are the calls of the source. No cut-off for these calls is given here.
Assays:
[1] = Cytotoxicity against mouse J774A1 cells assessed as cell viability after 24 hrs by Trypan blue exclusion assay; type: cell-based; conditions: J774.A1, 24 h
[2] = Selectivity index, ratio of IC50 for mouse J774A1 cells to MIC for Mycobacterium tuberculosis H37Rv expressing luciferase; type: toxicity, cell-based, J774.A1; conditions: read-out: Selectivity Index
Summary of the method: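 SI = IC50/MIC. IC50 came from a neutral red uptake assay on J774 A.1 cells after 24 h exposure in DMEM + 10% FCS, with OD 530 nm. […] Both were from triplicate cultures.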

[3] = system: Mycobacterium tuberculosis; assay: Antimycobacterial activity against Mycobacterium tuberculosis H37Rv expressing luciferase assessed as growth inhibition after 6 days by luminometry; type: functional; conditions: 144 h
Summary of the method: (§1)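 Strains carried pSMT1 luxAB reporter plasmid. DMSO stocks 10 mM, serially diluted in 7H9 + 10% FCS, triplicate wells. Filtered bacterial suspension at 50 000 RLU/mL. Luminescence read after 6 days using 1% n-decanal substrate. […] Growth temperatures: M.tb 37 °C; M. avium and M. bovis 39 °C.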

[4] = Selectivity ratio of IC90 for Mycobacterium ulcerans 1615 to IC90 for Mycobacterium tuberculosis; type: functional
[5] = system: Mycobacterium avium subsp. paratuberculosis; assay: Antimycobacterial activity against Mycobacterium avium subsp. paratuberculosis ATCC 19698 expressing luciferase assessed as growth inhibition after 6 days by luminometry; type: functional; conditions: ATCC 19698, 144 h; summary of the method: as §1
[6] = system: Mycobacterium tuberculosis; assay: Antimycobacterial activity against Mycobacterium tuberculosis H37Rv expressing luciferase assessed as growth inhibition preincubated with liver S9 fraction for 30 mins followed by incubation with parasite and measured after 6 days by luminometry; type: functional
Summary of the method: (§2)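 Compounds (100 μM) were preincubated with NADPH/G-6-P-conditioned liver S9 at 37 °C, 5% CO2 for 15 or 30 min. They were then serially diluted and tested against luminescent H37Rv in 7H9 + 10% FCS. Luminescence was read after 6 days with n-decanal.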

[7] = system: Mycobacterium tuberculosis; assay: Antimycobacterial activity against Mycobacterium tuberculosis H37Rv expressing luciferase infected in mouse J774A1 cells assessed as inhibition of replication measured after 1 to 4 days by luminescence assay; type: functional, J774.A1
Summary of the method: (§3)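 J774 A.1 cells (40 000/well) were infected with H37Rv lux at MOI 0.1 in DMEM with penicillin/fungizone and no gentamicin. Serial compound dilutions were added, with treatment starting 24 h post infection. Extracellular bacteria were removed by washes and 1 h 1% gentamicin. Cells were lysed with 1% Triton X-100 and luminescence read with n-decanal. Reduction in RLU versus untreated; INH 0.1 μM control.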

[8] = system: Mycobacterium tuberculosis; assay: Antimycobacterial activity against Mycobacterium tuberculosis H37Rv expressing luciferase infected in mouse J774A1 cells assessed as inhibition of replication at 0.03 to 0.05 uM measured after 1 to 4 days by luminescence assay; type: functional, organism-based; conditions: J774.A1; summary of the method: as §3
[9] = system: Mycobacterium tuberculosis; assay: Antimycobacterial activity against Mycobacterium tuberculosis Beijing 17919 expressing luciferase assessed as growth inhibition after 6 days by luminometry; type: functional; conditions: Beijing 17919, 144 h; summary of the method: as §1
[10] = Antimycobacterial activity against Mycobacterium avium subsp. avium ATCC 15769 expressing luciferase assessed as growth inhibition after 6 days by luminometry; type: functional; conditions: ATCC 15769, 144 h; summary of the method: as §1
[11] = Selectivity index, ratio of IC50 for mouse J774A1 cells to MIC for Mycobacterium tuberculosis H37Rv expressing luciferase infected in mouse J774A1 cells; type: toxicity, cell-based, J774.A1; conditions: read-out: Selectivity Index
Summary of the method: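 SI = neutral red IC50 in J774 A.1 cells (24 h) divided by the intracellular MIC. The intracellular MIC came from luminescent H37Rv in infected J774 A.1 macrophages after 3 days of treatment starting 24 h post infection, with lysate luminescence measured using n-decanal.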

[12] = system: Mycobacterium tuberculosis; assay: Antimycobacterial activity against Mycobacterium tuberculosis H37Rv expressing luciferase infected in mouse J774A1 cells assessed as inhibition of replication at 0.50 uM measured after 1 to 4 days by luminescence assay; type: functional; conditions: J774.A1; summary of the method: as §3
[13] = Genotoxicity in mouse J774A1 cells assessed as DNA strand breaks at 0.25 to 50 uM after 24 hrs by Comet assay; type: toxicity, cell-based; conditions: j774.a1, 24 h
Summary of the method: (§4)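 J774 A.1 cells (100 000/well) were exposed to compound serial dilutions in DMEM + 10% FCS for 24 h at 37 °C, 5% CO2. Alkaline comet assay: cells embedded in low-melt agarose, lysed, electrophoresed 20 min at 300 mA, neutralized and stained with gel red. The % tail DNA of 200 nuclei was scored by fluorescence microscopy. Mann–Whitney U test.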

[14] = system: Mycobacterium tuberculosis; assay: Antimycobacterial activity against Mycobacterium tuberculosis H37Rv expressing luciferase assessed as growth inhibition at 100 uM preincubated with liver S9 fraction for 15 mins followed by incubation with parasite and measured after 6 days by luminometry; type: functional, organism-based; summary of the method: as §2
[15] = system: Mycobacterium tuberculosis; assay: Antimycobacterial activity against Mycobacterium tuberculosis H37Rv expressing luciferase infected in mouse J774A1 cells assessed as inhibition of replication at 0.25 uM measured after 1 to 4 days by luminescence assay; type: functional; conditions: J774.A1; summary of the method: as §3
[16] = Genotoxicity in mouse J774A1 cells assessed as DNA strand breaks at 0.25 to 5 uM after 24 hrs by Comet assay; type: toxicity, cell-based; conditions: j774.a1, 24 h; summary of the method: as §4

Row | SMILES | IC50 [1] [µM] | selectivity ratio [2] | MIC99 [3] [µM] | further results
1 | Cc1ccc2c3c(cnc2c1)C(=O)c1ccccc1C3=O | 3.21 | 15 | – | MIC [3]: 0.64 µM (≈ 0.175 µg/mL)
2 | CCOC(=O)C1CCc2ncc3c(c2C1)C(=O)C1=C(C3=O)C2CCC1CC2 (stereo not given) | 49.8 | 191 | 0.26 (≈ 0.095 µg/mL) | Selectivity ratio [4]: 10; MIC [5]: 0.21 µM (≈ 0.0767 µg/mL); MIC [6]: 0.65 µM (≈ 0.238 µg/mL); MIC [7]: 2.41 µM (≈ 0.881 µg/mL); growth inhibition (GI) [8]: inactive; MIC [9]: 0.16 µM (≈ 0.0585 µg/mL); MIC [10]: 0.37 µM (≈ 0.135 µg/mL); selectivity ratio [11]: 79.3; inhibition at 0.5 µM [12]: 94.3%; Activity [13]: Non-toxic; growth inhibition (GI) [14]: Active; inhibition at 0.25 µM [15]: 55.8%
3 | CC(C)(C)C1CCc2ncc3c(c2C1)C(=O)C1=C(C3=O)C2CCC1C2 (stereo not given) | 51.4 | 87 | 0.59 (≈ 0.198 µg/mL) | Selectivity ratio [4]: 6; MIC [5]: 0.69 µM (≈ 0.231 µg/mL); MIC [6]: 1.05 µM (≈ 0.352 µg/mL); MIC [7]: 2.48 µM (≈ 0.832 µg/mL); growth inhibition (GI) [8]: inactive; MIC [9]: 0.33 µM (≈ 0.111 µg/mL); MIC [10]: 0.8 µM (≈ 0.268 µg/mL); selectivity ratio [11]: 20.7; inhibition at 0.5 µM [12]: 52.6%; Activity [13]: Non-toxic; growth inhibition (GI) [14]: Active; inhibition at 0.25 µM [15]: 43.8%
4 | CC(C)(C)C1CCc2ncc3c(c2C1)C(=O)C1=C(C3=O)C2CCC1CC2 (stereo not given) | 22.9 | 2.68 | 8.56 (≈ 2.99 µg/mL) | –
5 | Cc1nc2c(c3c1C(=O)c1ccccc1C3=O)CCCC2C (stereo not given) | 30.8 | 1.74 | 17.7 (≈ 5.15 µg/mL) | –
6 | O=C1c2ccccc2C(=O)c2c1cnc1c2CCCC1 | 7.34 | 0.74 | 9.88 (≈ 2.6 µg/mL) | –
7 | CC1CCCc2c1ncc1c2C(=O)c2ccccc2C1=O (stereo not given) | 14.9 | 1.03 | 14.4 (≈ 4 µg/mL) | –
8 | CC(C)(C)OC(=O)N1CCc2ncc3c(c2C1)C(=O)C1=C(C3=O)C2CCC1C2 (stereo not given) | 7.33 | 0.57 | 12.9 (≈ 4.9 µg/mL) | –
9 | CC(C)(C)C1CCc2ncc3c(c2C1)C(=O)C1=C(C3=O)C2CCC1O2 (stereo not given) | 53.2 | 7.38 | 7.21 (≈ 2.43 µg/mL) | –
10 | CC1CCc2c(ncc3c2C(=O)c2ccccc2C3=O)C1 (stereo not given) | 8.13 | 1.53 | 5.3 (≈ 1.47 µg/mL) | –
11 | CO[C@H]1/C=C/O[C@@]2(C)Oc3c(C)c(O)c4c(O)c(c(/C=N/N5CCN(C)CC5)c(O)c4c3C2=O)NC(=O)/C(C)=C\C=C\[C@H](C)[C@H](O)[C@@H](C)[C@@H](O)[C@@H](C)[C@H](OC(C)=O)[C@@H]1C [RIFAMPIN] | > 100 | > 526 | 0.19 (≈ 0.156 µg/mL) | –
12 | CC1CCc2ncc3c(c2C1)C(=O)c1ccccc1C3=O (stereo not given) | 1.31 | 0.14 | 9.61 (≈ 2.67 µg/mL) | –
13 | CC(C)(C)C1CCc2ncc3c(c2C1)C(=O)c1ccccc1C3=O (stereo not given) | 11.5 | 1.19 | 9.64 (≈ 3.08 µg/mL) | –
14 | Cc1nc2c(c3c1C(=O)c1ccccc1C3=O)CCC(C)C2 (stereo not given) | 25.7 | 2.61 | 9.85 (≈ 2.87 µg/mL) | –
15 | NNC(=O)c1ccncc1 [ISONIAZID] | > 100 | > 769 | 0.13 (≈ 0.0178 µg/mL) | MIC [5]: 0.99 µM (≈ 0.136 µg/mL); MIC [9]: 0.09 µM (≈ 0.0123 µg/mL); MIC [10]: 0.76 µM (≈ 0.104 µg/mL)
16 | Cc1nc2c(c3c1C(=O)c1ccccc1C3=O)CCCC2 | 10.9 | 0.61 | 17.8 (≈ 4.93 µg/mL) | –
17 | CCOC(=O)C1CCc2ncc3c(c2C1)C(=O)C1=C(C3=O)C2CCC1C2 (stereo not given) | 8.49 | 38.6 | 0.22 (≈ 0.0773 µg/mL) | Selectivity ratio [4]: 50; Activity [16]: Non-toxic; MIC [5]: 0.44 µM (≈ 0.155 µg/mL); MIC [6]: 0.66 µM (≈ 0.232 µg/mL); MIC [7]: 2.38 µM (≈ 0.836 µg/mL); growth inhibition (GI) [8]: inactive; MIC [9]: 0.14 µM (≈ 0.0492 µg/mL); MIC [10]: 1.22 µM (≈ 0.429 µg/mL); selectivity ratio [11]: 10.8; inhibition at 0.5 µM [12]: 86.7%; growth inhibition (GI) [14]: Active; inhibition at 0.25 µM [15]: 63.9%

From ChEMBL document CHEMBL3232782, “1,2,3,4,8,9,10,11-octahydrobenzo[j]phenanthridine-7,12-diones as new leads against Mycobacterium tuberculosis” (J Med Chem, 2014)
